Only some compounds are listed: those with a hit (about 2.4% of all), similar ones and a draw of the others.
HTR5A inv ctr – counter-screen for OPRM1-OPRD1 inverse agonists: human HTR5A inverse agonism. P47898. HTR5A cell line, luminescence. inhibition, % at 9.3 µM. 340,000 compounds, 0.083% hits; in the data active = inhibition mostly above about 23%, no sharp cut-off; inactive = mostly below about 18%
Target sequence (P47898 whole entry, looked up): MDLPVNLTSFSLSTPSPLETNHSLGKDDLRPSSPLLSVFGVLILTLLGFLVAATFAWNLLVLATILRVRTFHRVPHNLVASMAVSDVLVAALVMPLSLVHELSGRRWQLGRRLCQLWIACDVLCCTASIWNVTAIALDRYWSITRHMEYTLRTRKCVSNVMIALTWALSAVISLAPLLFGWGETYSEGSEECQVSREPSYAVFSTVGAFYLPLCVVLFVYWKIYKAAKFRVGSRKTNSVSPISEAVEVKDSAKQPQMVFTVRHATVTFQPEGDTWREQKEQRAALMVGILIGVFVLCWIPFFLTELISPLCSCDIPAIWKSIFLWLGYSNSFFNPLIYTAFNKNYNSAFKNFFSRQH
MC4R ag barr – human MC4R agonism via beta-arrestin | activation, % at 8.9 µM | P32245 | AID 540308 | U2OS MC4R beta-arrestin complementation, luminescence; percent of melanotan II response, DMSO zero | 360,000 compounds, 0.98% hits;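 active = activation above a per-plate cutoff, the mean activation of sample wells on that plate plus 3 SD, cut at about 8% in these data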
Target sequence (P32245 whole entry, looked up): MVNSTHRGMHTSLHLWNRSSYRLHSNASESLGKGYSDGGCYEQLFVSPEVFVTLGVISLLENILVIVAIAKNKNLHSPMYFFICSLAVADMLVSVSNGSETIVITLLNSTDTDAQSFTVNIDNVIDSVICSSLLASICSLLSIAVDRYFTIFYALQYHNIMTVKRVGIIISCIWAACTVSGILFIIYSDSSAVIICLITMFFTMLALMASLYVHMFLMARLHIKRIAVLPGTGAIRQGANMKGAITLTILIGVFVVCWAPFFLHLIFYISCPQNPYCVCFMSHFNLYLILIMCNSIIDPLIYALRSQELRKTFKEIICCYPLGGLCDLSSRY
OPRM1-OPRD1 ag – agonists of human mu-delta opioid receptor heterodimerization | activation, % at 9.3 µM | P35372+P41143 | 340,000 compounds, 0.3% hits | cells, OPRM1-OPRD1 heterodimerization, luminescence; in the data active = activation above about 18%
MC4R antag cAMP – human MC4R antagonism in cAMP assay | P32245 | MC4R-expressing cells, MTII-stimulated cAMP, LANCE TR-FRET | inhibition, % at 6.5 µM | 360,000 compounds, 0.48% hits | AID 540295;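 active = inhibition above its plate's cutoff, the mean of tested wells on that plate plus 3 SD, cut at about 29% in these data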
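Test system: U2OS cells stably expressing human melanocortin 4 receptor (MC4R); also added: Melanotan II challenge; compound: 6.5 µM single dose; timing: 30-min compound preincubation, 1-h Melanotan II challenge, 1-h detection, room temperature; signal: Eu-cAMP/anti-cAMP TR-FRET, emission 671 nm; repeats: one well per compound, no replicates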
OPRM1-OPRD1 inv – inverse agonist of human OPRM1-OPRD1 heterodimerization; cell-based MOR-DOR heterodimer luminescence, inverse agonism; AID 504357; P35372+P41143; inhibition, % at 9.3 µM; 340,000 compounds, 0.21% hits; in the data active = inhibition above about 22%, passing the limit was not always enough
HTR5A ag – HTR5A agonism, opioid heterodimer counter-screen | HTR5A agonist assay, luminescence, cell-based | activation, % at 9.3 µM | 340,000 compounds, 0.61% hits | P47898; in the data active = activation mostly above about 9.5%, no sharp cut-off; inactive = mostly below about 7.6%
U2OS cAMP counter – counter-screen for MC4R antagonists: nonselective cAMP signaling inhibitors | shares compounds with MC4R antag cAMP | parental U2OS, forskolin cAMP, LANCE TR-FRET | inhibition, % at 6.5 µM | 1,600 compounds, 26% hits;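 active = mean inhibition over triplicates above the low-control well mean plus 3 SD, set per campaign, cut at about 13% in these data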;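 also: signal is single emission at 671 nm which falls as cellular cAMP rises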
MC4R antag conf – human MC4R cAMP antagonism confirmation; 1,600 compounds, 27% hits; AID 602195; inhibition, % at 6.5 µM; shares compounds with MC4R antag cAMP; MC4R-expressing cells, MTII-stimulated cAMP, TR-FRET; in the data active = inhibition above about 29%
Of the large screens only hits and unclear results are named; the others gave an inactive call (follow-up assays come after a bar, where shown).

COc1ccc(C2C(C#N)=C(C)NC3=C2C(=O)CC(C)(C)C3)cc1 (stereo unspecified)	none
FC(F)(F)c1cnc(Oc2cccc3ccccc23)c(Cl)c1	MC4R antag cAMP 29 | U2OS cAMP counter inactive | MC4R antag conf inactive
O=C(c1ccccc1Cl)c1c(O)c2ccccc2oc1=O	none
COC/C=C/C1=CC2=CC(=O)C(C)(OC(=O)c3cnc4ccccc4n3)C(=O)C2=CN1CCOC (stereo unspecified)	none
O=C(Nc1ccc(F)cc1F)c1csc(-c2ccncc2)n1	none
O=C(COC(=O)CNS(=O)(=O)c1ccc(F)c(F)c1F)Nc1ccc(OC(F)F)cc1	MC4R antag cAMP 28.8 | U2OS cAMP counter inactive | MC4R antag conf inactive
COCCOC(=O)c1c(NC(=O)CN2CCc3ccccc32)sc(C(N)=O)c1C	none
CCCCNc1c(-c2ccc(OC)c(SC(C)CC)c2)nc2ccc(C)cn12 (stereo unspecified)	MC4R antag cAMP 36 | U2OS cAMP counter 22 | MC4R antag conf 48
CCOc1ccc(OCC)c(NC(=O)CN(c2ccc(C)cc2)S(=O)(=O)c2c(C)noc2C)c1	MC4R antag cAMP 32 | U2OS cAMP counter inactive | MC4R antag conf inactive
Cc1nc2ccc(Br)cc2c(-c2ccccc2)c1C(=O)O	MC4R antag cAMP 35 | U2OS cAMP counter 48 | MC4R antag conf 96
CCOC(=O)c1c(NC(=O)CCl)sc(CN(C)C)c1-c1ccccc1	MC4R antag cAMP 47.9 | U2OS cAMP counter 22.9 | MC4R antag conf 41.0
O=C(CSc1nnc(NC(=O)c2ccco2)s1)Nc1ccccc1Br	none
CC(OC(=O)Cc1cccc(C(F)(F)F)c1)C(=O)Nc1ccc(Cl)cn1 (stereo unspecified)	none
O=C(Nc1cccc([N+](=O)[O-])c1)N1CCCCCC1	none
O=C(NCC1(c2ccccc2)CCCC1)c1ccccc1	none
O=C(O)c1ccc2c(c1)SC1=NS(=O)(=O)CCN12	MC4R antag cAMP 28.9 | U2OS cAMP counter 20.3 | MC4R antag conf inactive
CC1Cc2ccccc2N1C(=O)CCS(=O)(=O)c1ccc2c(c1)NC(=O)CS2 (stereo unspecified)	none
CN1C(=O)CC(C(=O)Nc2ccccc2F)SC1=Nc1ccc2c(c1)OCO2 (stereo unspecified)	MC4R antag cAMP 33 | U2OS cAMP counter inactive | MC4R antag conf inactive
Cc1ccccc1CN1CCN(c2nc3ccccc3s2)CC1	none
C[C@H]1CN([C@@H](C)CO)C(=O)c2cccc(NC(=O)Nc3ccc(C(F)(F)F)cc3)c2O[C@@H]1CN(C)Cc1ccc(Cl)c(Cl)c1	MC4R antag cAMP 41.4 | U2OS cAMP counter inactive | MC4R antag conf inactive
CCn1nc(C(=O)N2CCc3ccccc32)c2ccccc2c1=O	none
CCCCN(CCCC)S(=O)(=O)c1ccc(NC(=O)Cc2cccs2)cc1	none
COc1ccc(C(=O)CCN2CCC(C)CC2)cc1	MC4R antag cAMP 31 | U2OS cAMP counter inactive | MC4R antag conf inactive
O=C(CCl)c1ccc2c(c1)CCN2C(=O)C1CCCCC1	MC4R antag cAMP 30.2 | U2OS cAMP counter inactive | MC4R antag conf inactive
Brc1ccccc1OCCNCc1ccccc1	none
COCCn1c(Cc2cccn2C)nnc1SCC(=O)NCc1ccc2c(c1)OCO2	none
CCOC(=O)c1nc(C)sc1-c1ccnn1S(=O)(=O)c1cccc(Cl)c1	none
C=CCN(c1ccccc1C(=O)O)S(=O)(=O)/C=C/c1ccccc1	none
Oc1cccc(Oc2ncc(C(F)(F)F)cc2Cl)c1	none
CCOC(=O)c1ccc(NC(=O)NC2=NCCS2)cc1	none (no result: HTR5A inv ctr, OPRM1-OPRD1 ag, OPRM1-OPRD1 inv, HTR5A ag)
CCN(c1ccccc1)S(=O)(=O)c1ccc(NC(=O)c2nc(S(C)(=O)=O)ncc2Cl)cc1	MC4R antag cAMP 60.0 | U2OS cAMP counter 23.6 | MC4R antag conf 46.1
Cc1ccc(CN2C3CCCC2CC(NC(=O)c2ccc(C)cc2)C3)cc1 (stereo unspecified)	none
O=C1NC(=O)/C(=C\c2ccccc2OCc2ccccc2)S1	MC4R antag cAMP 39.4 | U2OS cAMP counter inactive | MC4R antag conf inactive
COc1cc(OC)cc(C(=O)Oc2ccc(/C=N/Nc3nc4ccccc4s3)cc2OC)c1	none
Cc1csc(NC(=O)CSc2nncs2)n1	none
CCc1ccc(NC(=O)C(=O)NCCN2CCN(S(C)(=O)=O)CC2)cc1	none
COc1ccc(N2CCN(CCC(=O)c3ccc4ccccc4c3)CC2)cc1	MC4R antag cAMP 29 | U2OS cAMP counter inactive | MC4R antag conf inactive
O=C(O)C1CCCCC1C(=O)Nc1ccc(S(=O)(=O)N2CCCC2)cc1 (stereo unspecified)	none
COc1ccc(CN2CC(C(=O)NCCCN3CCCC(C)C3)CC2=O)cc1 (stereo unspecified)	MC4R antag cAMP 33.7 | U2OS cAMP counter inactive | MC4R antag conf inactive
COc1ccc(N(C(=O)CCl)C(C(=O)NCCc2ccccc2)c2cccs2)cc1Cl (stereo unspecified)	MC4R ag barr 21, OPRM1-OPRD1 ag 66, MC4R antag cAMP 34, HTR5A ag 54 | U2OS cAMP counter inactive | MC4R antag conf 37
CCOc1cc(NC(=S)NCC2CCCO2)c(OCC)cc1NC(=O)c1ccccc1C (stereo unspecified)	MC4R antag cAMP 29.8 | U2OS cAMP counter inactive | MC4R antag conf inactive
ClCC1NCC(c2ccccc2Cl)c2c1[nH]c1ccccc21 (stereo unspecified)	MC4R antag cAMP 36 | U2OS cAMP counter inactive | MC4R antag conf inactive
CCOC(=O)N1CCN(CCC(=O)c2ccc(OC)cc2)CC1	MC4R antag cAMP 33 | U2OS cAMP counter inactive | MC4R antag conf inactive
CN(/N=C/c1cc(Cl)cc(Cl)c1O)c1c(Cl)cccc1[N+](=O)[O-]	MC4R antag cAMP 29.7 | U2OS cAMP counter inactive | MC4R antag conf inactive
CC1CCN(C(=O)c2ccc3c(c2)NC(=O)/C(=C/c2ccccc2)S3)CC1	MC4R ag barr 8.8, MC4R antag cAMP 35 | U2OS cAMP counter inactive | MC4R antag conf inactive
CCOC(=O)c1c(NC(=O)COc2cccc3c2CCN(C)C3=O)sc2c1CCC2	MC4R ag barr 8.7, MC4R antag cAMP 30 | U2OS cAMP counter inactive | MC4R antag conf 51
C[C@H](CO)N1C[C@H](C)[C@@H](CN(C)C(=O)NC2CCCCC2)Oc2c(NC(=O)Nc3ccc(C(F)(F)F)cc3)cccc2C1=O	MC4R antag cAMP 29.9 | U2OS cAMP counter inactive | MC4R antag conf inactive
COc1ccc(NC(=O)c2cccc(-n3c(C)ccc3C)c2)c(OC)c1	MC4R antag cAMP 29 | U2OS cAMP counter inactive | MC4R antag conf inactive
CCC(C)Sc1ccc(-c2nc3ccc(C)cn3c2NCc2ccccc2)cc1OC (stereo unspecified)	MC4R antag cAMP 35, HTR5A ag 11 | U2OS cAMP counter 18 | MC4R antag conf 44
